From ChEMBL document CHEMBL4842319, “Synthesis of alkynylated 1,2,4-oxadiazole/1,2,3-1H-triazole glycoconjugates: Discovering new compounds for use in chemotherapy against lung carcinoma and Mycobacterium tuberculosis” (Eur J Med Chem, 2021)
Values after ≈ are worked out from the molar mass of the structure shown.

Experiments:
[1] = system: Mycobacterium tuberculosis; test: Antimycobacterial activity against Mycobacterium tuberculosis H37Ra ATCC 25177 assessed as inhibition of bacterial growth incubated for 9 days by resazurin microtiter assay; format: functional; conditions: H37Ra ATCC 25177, 216 h, time 9 day
How it was run: (§1)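 REMA broth microdilution in 7H9-S medium, run in duplicate. Test compounds were serially two-fold diluted on the plate from 64 to 0.5 µg/mL. Inoculum taken from fresh Löwenstein-Jensen culture, adjusted to McFarland no. 1 and diluted 1:20. Plates were sealed and incubated at 37 °C in normal atmosphere for 9 days, then resazurin was added. Rifampicin and ethambutol served as standards. MIC reported in µg/mL.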

[2] = system: Mycobacterium tuberculosis; test: Antimycobacterial activity against Mycobacterium tuberculosis H37Rv ATCC 27294 assessed as inhibition of bacterial growth incubated for 9 days by resazurin microtiter assay; format: functional; conditions: H37Rv ATCC 27294, 216 h, time 9 day; how it was run: as §1
[3] = Cytotoxicity against mouse RAW264.7 cells assessed as reduction in cell viability incubated for 48 hrs by MTT assay; format: cell-based
How it was run: (§2)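 RAW 264.7 macrophages and HepG2 cells were cultured in DMEM at 37 °C, 5% CO2. For the assay, 10⁵ cells/well were preincubated for 24 h, then exposed to compounds at […] for 48 h, in duplicate. MTT (5 mg/mL in PBS) was added for 2 h and absorbance read at 570 nm. Untreated wells served as the negative control. CC50 obtained by regression analysis.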

[4] = Cytotoxicity against human HepG2 cells assessed as reduction in cell viability incubated for 48 hrs by MTT assay; format: cell-based; how it was run: as §2
[5] = Cytotoxicity against African green monkey Vero cells assessed as reduction in cell viability measured after 5 days by MTT assay; format: cell-based; conditions: chlorocebus sabaeus, time 5 day
How it was run: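 Vero cells in DMEM with 10% inactivated FBS, plated at 1×10⁴ cells/well 24 h before treatment. Compounds were applied at 800, 400, 200, 100 and 50 µM, with at most 0.8% DMSO, for 5 days at 37 °C. MTT (1 mg/mL) was added for 4 h, formazan solubilised in DMSO and OD570 read. CC50 is the concentration giving a 50% reduction in absorbance.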

[6] = Selectivity index, ratio of CC50 for mouse RAW264.7 cells to MIC for antimycobacterial activity against Mycobacterium tuberculosis H37Rv ATCC 27294; format: toxicity; conditions: read-out: Selectivity Index
[7] = Selectivity index, ratio of CC50 for human HepG2 cells to MIC for antimycobacterial activity against Mycobacterium tuberculosis H37Rv ATCC 27294; format: toxicity; conditions: read-out: Selectivity Index
SK-MEL-103 = test: Cytotoxicity against human SK-MEL-103 cells assessed as inhibition of cell proliferation at 25 uM incubated for 72 hrs by MTT assay relative to control; format: functional; parameters: scale not given: the % may be the effect or the level left
How it was run: (§3)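 Tumor lines from NCI. PC-3, HCT-116 and NCIH-460 were grown in RPMI 1640; SKMEL-103 and AGP-01 in DMEM; all with 10% FBS at 37 °C, 5% CO2. Seeding was 0.3×10⁶ cells/mL for SKMEL-103 and AGP-01, 0.1×10⁶ for PC-3 and NCIH-460, and 0.7×10⁵ for HCT-116. Cells were exposed to compound at 25 µM for 72 h. Cells were centrifuged, 1% MTT added for 3 h, formazan dissolved in DMSO and read at 570 nm.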

[8] = Cytotoxicity against human AGP01 cells assessed as inhibition of cell proliferation at 25 uM incubated for 72 hrs by MTT assay relative to control; format: functional; parameters: scale not given: the % may be the effect or the level left; how it was run: as §3
HCT-116 = test: Cytotoxicity against human HCT-116 cells assessed as inhibition of cell proliferation at 25 uM incubated for 72 hrs by MTT assay relative to control; format: functional; parameters: scale not given: the % may be the effect or the level left; how it was run: as §3
PC-3 = test: Cytotoxicity against human PC-3 cells assessed as inhibition of cell proliferation at 25 uM incubated for 72 hrs by MTT assay relative to control; format: functional; parameters: scale not given: the % may be the effect or the level left; how it was run: as §3
NCI-H460 [9] = test: Cytotoxicity against human NCI-H460 cells assessed as inhibition of cell proliferation at 25 uM incubated for 72 hrs by MTT assay relative to control; format: functional; parameters: scale not given: the % may be the effect or the level left; how it was run: as §3
NCI-H460 [10] = test: Antiproliferative activity against human NCI-H460 cells assessed as inhibition of cell growth incubated for 72 hrs by MTT assay; format: functional, cell-based; conditions: NCI-H460, 72 h
How it was run: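 NCIH-460 cells in RPMI 1640 with 10% FBS at 0.1×10⁶ cells/mL, treated for 72 h at 37 °C, 5% CO2. MTT read-out: 1% MTT for 3 h, formazan dissolved in DMSO, absorbance at 570 nm. IC50 derived from absorbances by nonlinear regression.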

Compound	MIC [1] [µg/mL]	MIC [2] [µg/mL]	CC50 at 48 h [3] [µg/mL]	CC50 at 48 h [4] [µg/mL]	CC50 at 120 h [5] [µM]	selectivity ratio [6]	selectivity ratio [7]	Activity (SK-MEL-103) [%]	Activity [8] [%]	Activity (HCT-116) [%]	Activity (PC-3) [%]	Activity (NCI-H460 [9]) [%]	IC50 (NCI-H460 [10]) [µg/mL]
CC(=O)OC[C@H]1O[C@H](OC[C@@H](Cn2cc(CN(c3nc(-c4ccc(C(F)(F)F)cc4)no3)C3CCCCC3)nn2)OC(C)=O)C=C[C@@H]1OC(C)=O	≥ 64	≥ 64	64.1 (≈ 89 µM)	81.4 (≈ 113 µM)	706	< 1	1.67						
C#CCN(c1nc(-c2cccc(Br)c2)no1)C1CCCCC1	≥ 64	32 (≈ 88.8 µM)	31.8 (≈ 88.2 µM)	53.5 (≈ 148 µM)		0.9	1.67	39.4	69.1	65.6	58.6	17.9	
C#Cc1ccc(-c2noc(NC3CCCCC3)n2)cc1	32 (≈ 120 µM)	32 (≈ 120 µM)	19.8 (≈ 74.1 µM)	54.2 (≈ 203 µM)		0.62	1.69	40.1	44.4	60.7	46	34	
CC(=O)OC[C@H]1O[C@H](OC[C@@H](Cn2cc(CN(c3nc(-c4ccc([N+](=O)[O-])cc4)no3)C3CCCCC3)nn2)OC(C)=O)C=C[C@@H]1OC(C)=O	≥ 64	≥ 64		> 200		1.25		30.6	47.6	39.1	28.8	36.3	
CC(=O)OC[C@H]1O[C@H](OC[C@@H](Cn2cc(CN(c3nc(-c4cccc(C)c4)no3)C3CCCCC3)nn2)OC(C)=O)C=C[C@@H]1OC(C)=O	≥ 64	≥ 64	46.4 (≈ 69.6 µM)	39.2 (≈ 58.8 µM)		< 0.72	< 0.61	69	38.9	69.5	9.2	26.1	
CC(=O)OC[C@H]1O[C@H](OC[C@@H](Cn2cc(CN(c3nc(-c4ccc(C)cc4)no3)C3CCCCC3)nn2)OC(C)=O)C=C[C@@H]1OC(C)=O	8 (≈ 12 µM)	16 (≈ 24 µM)	45.3 (≈ 68 µM)	36.8 (≈ 55.2 µM)	498	2.83	2.3						
C#CCN(c1nc(-c2cccc(C)c2)no1)C1CCCCC1	≥ 64	32 (≈ 108 µM)	25.9 (≈ 87.6 µM)	44.4 (≈ 150 µM)		0.8	1.38	87.7	94.5	86.5	29.4	40.2	
C#CCN(c1nc(-c2ccc(OC)cc2)no1)C1CCCCC1	≥ 64	64 (≈ 206 µM)	28 (≈ 89.8 µM)	72.5 (≈ 233 µM)		0.46	1.13	37.3	57.3	40.7	23.7	69.1	1 (≈ 3.21 µM)
C#CCN(c1nc(-c2ccccc2)no1)C1CCCCC1	≥ 64	≥ 64	32.1 (≈ 114 µM)	109 (≈ 386 µM)		< 0.5	< 1.69	28.6	47		23.7	22.6	
C#CCN(c1nc(-c2ccc(F)cc2)no1)C1CCCCC1	64 (≈ 214 µM)	64 (≈ 214 µM)	20.9 (≈ 69.9 µM)	41.1 (≈ 137 µM)		0.32	0.64	47.3	50.4	44.9	25.4	50.5	1.16 (≈ 3.88 µM)
CC(=O)OC[C@H]1O[C@H](OC[C@@H](Cn2cc(CN(c3nc(-c4ccc(F)cc4)no3)C3CCCCC3)nn2)OC(C)=O)C=C[C@@H]1OC(C)=O	≥ 64	≥ 64	31.5 (≈ 46.9 µM)	28.8 (≈ 42.9 µM)		< 0.49	< 0.45	20.7	69.4	44.9	7.1	17.7	
C#CCN(c1nc(-c2cccc([N+](=O)[O-])c2)no1)C1CCCCC1	≥ 64	≥ 64	34.2 (≈ 105 µM)	45.5 (≈ 139 µM)		< 0.53	< 0.71	44.4	46	24.8	7.2	5.8	
C#CCOc1ccc(-c2noc(NC3CCCCC3)n2)cc1	32 (≈ 108 µM)	32 (≈ 108 µM)	38.3 (≈ 129 µM)	119 (≈ 399 µM)		1.29	3.7	62.8	2.6	43.3	64.2	75.7	5.3 (≈ 17.8 µM)
CC(=O)OC[C@H]1O[C@H](OC[C@@H](Cn2cc(CN(c3nc(-c4ccccc4)no3)C3CCCCC3)nn2)OC(C)=O)C=C[C@@H]1OC(C)=O	16 (≈ 24.5 µM)	16 (≈ 24.5 µM)	28.6 (≈ 43.8 µM)	19.9 (≈ 30.5 µM)	607	1.78	1.24						
COc1cccc2c1C(=O)c1c(O)c3c(c(O)c1C2=O)C[C@@](O)(C(=O)CO)C[C@@H]3O[C@H]1C[C@H](N)[C@H](O)[C@H](C)O1 [DOXORUBICIN]													0.08 (≈ 0.147 µM)
